Experimental data published in paper PMC5077689 (FEBS letters, 2016).

How the values were obtained:
[1] = biological target: T1, bovine lung sGC (Bos taurus, UniProt P16068+P19687); assay: NO; format: biochemical
T1 sequence (P19687 1-691): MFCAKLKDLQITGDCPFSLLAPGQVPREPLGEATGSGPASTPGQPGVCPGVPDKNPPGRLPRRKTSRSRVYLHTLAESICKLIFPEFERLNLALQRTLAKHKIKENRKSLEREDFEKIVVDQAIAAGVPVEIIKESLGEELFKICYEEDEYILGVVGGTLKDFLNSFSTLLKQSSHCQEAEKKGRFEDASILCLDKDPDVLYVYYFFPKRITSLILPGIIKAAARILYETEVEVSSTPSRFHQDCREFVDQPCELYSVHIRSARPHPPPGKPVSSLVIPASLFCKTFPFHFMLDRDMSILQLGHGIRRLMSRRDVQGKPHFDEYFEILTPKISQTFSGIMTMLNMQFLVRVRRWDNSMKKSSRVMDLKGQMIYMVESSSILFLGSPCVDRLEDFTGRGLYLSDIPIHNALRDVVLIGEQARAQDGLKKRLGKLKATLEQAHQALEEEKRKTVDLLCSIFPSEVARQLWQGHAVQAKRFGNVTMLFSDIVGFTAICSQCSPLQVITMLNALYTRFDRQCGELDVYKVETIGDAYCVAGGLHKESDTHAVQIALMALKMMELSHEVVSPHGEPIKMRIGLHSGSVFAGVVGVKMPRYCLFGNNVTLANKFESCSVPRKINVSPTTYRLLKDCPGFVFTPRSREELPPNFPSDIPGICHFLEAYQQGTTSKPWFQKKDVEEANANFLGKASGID
T1 sequence (P16068 1-619): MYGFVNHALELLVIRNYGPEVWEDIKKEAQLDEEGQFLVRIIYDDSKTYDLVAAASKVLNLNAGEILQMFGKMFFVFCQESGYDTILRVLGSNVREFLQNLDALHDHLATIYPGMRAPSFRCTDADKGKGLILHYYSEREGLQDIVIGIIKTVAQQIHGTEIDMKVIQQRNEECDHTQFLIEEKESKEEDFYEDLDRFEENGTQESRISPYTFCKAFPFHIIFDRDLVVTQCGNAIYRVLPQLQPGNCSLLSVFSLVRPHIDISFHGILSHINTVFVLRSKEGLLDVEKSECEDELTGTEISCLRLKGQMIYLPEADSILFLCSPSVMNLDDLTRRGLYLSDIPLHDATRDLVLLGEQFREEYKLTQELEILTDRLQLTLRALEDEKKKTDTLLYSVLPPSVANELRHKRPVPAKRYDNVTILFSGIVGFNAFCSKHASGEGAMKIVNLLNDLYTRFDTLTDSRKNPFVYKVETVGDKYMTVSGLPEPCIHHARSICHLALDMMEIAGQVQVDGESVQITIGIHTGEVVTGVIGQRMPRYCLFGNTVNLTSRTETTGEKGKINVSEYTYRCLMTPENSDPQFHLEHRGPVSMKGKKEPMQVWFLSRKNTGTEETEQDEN
Method in brief: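 Screening and kinetics used bovine lung sGC diluted 17-fold in 50mM Tris pH 7.5, 5mM MgCl2, 2mM BME, 20% sucrose, 0.5mg/ml BSA. 1nM enzyme was preincubated with inhibitor 10 min at 37°C in 50mM Tris pH 7.5, 2mM BME, 5mM MgCl2. DMSO-matched controls (1–2.5%). GTP plus 100μM SNAP started a 10 min, 37°C reaction, stopped by 10 min boiling. cGMP measured by ELISA; 3 independent experiments.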

[2] = biological target: T1, bovine lung sGC; assay: BAY 58-2667 activated sGC activity assay; format: biochemical; settings: 100μM inhibitor, 600μM GTP
Method in brief: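 Bovine lung sGC, diluted 17-fold in 50mM Tris pH 7.5, 5mM MgCl2, 2mM BME, 20% sucrose, 0.5mg/ml BSA, used at 1nM. Preincubated 10 min at 37°C with varying BAY 58-2667 and inhibitor in 5mM MgCl2. 0.5% DMSO served as control. GTP added to start. Stopped by boiling; cGMP measured by ELISA. Triplicate, 3 independent experiments; SEM.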

[3] = biological target: T1, bovine lung sGC; assay: BAY 41-2272 stimulated sGC activity assay; format: biochemical; settings: 100μM inhibitor, range of BAY 41-2272, presence and absence of 1μM SNAP, 500μM GTP
[4] = biological target: T2, sGC catalytic domain (Homo sapiens, UniProt Q02108+Q02153); assay: Purified sGC catalytic domain activity assay; format: biochemical; settings: 1μM catalytic domain, 3 GTP concentrations, inhibitor 0–600μM
T2 sequence (Q02108 481-608 limits assumed): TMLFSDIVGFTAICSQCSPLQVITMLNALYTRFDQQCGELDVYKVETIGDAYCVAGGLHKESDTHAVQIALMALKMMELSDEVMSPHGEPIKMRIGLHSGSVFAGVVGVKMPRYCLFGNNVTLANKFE
T2 sequence (Q02153 421-554 limits assumed): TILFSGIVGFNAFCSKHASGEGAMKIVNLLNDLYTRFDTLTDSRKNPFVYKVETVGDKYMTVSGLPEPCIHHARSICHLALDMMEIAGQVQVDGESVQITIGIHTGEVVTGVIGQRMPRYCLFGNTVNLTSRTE
Method in brief: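 Heterodimeric α1/β1 catalytic domain was co-purified from mixed cell pellets by His-tag Ni-NTA (30–300mM imidazole elution steps). The tag was removed with TEV, and the protein gel-filtered in 50mM HEPES pH 7, 150mM NaCl and stored at −80°C. Inhibitor was preincubated with domain 10 min at 37°C with Mg2+. GTP started the reaction, stopped by boiling after 10 min. cGMP measured by ELISA; triplicate; SEM.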

[5] = biological target: SHV-1 β-lactamase (Klebsiella pneumoniae, UniProt P0AD64); assay: Promiscuous inhibition test with SHV-1 β-lactamase; format: biochemical; settings: Fig S1
Sequence of SHV-1 β-lactamase (P0AD64 22-286): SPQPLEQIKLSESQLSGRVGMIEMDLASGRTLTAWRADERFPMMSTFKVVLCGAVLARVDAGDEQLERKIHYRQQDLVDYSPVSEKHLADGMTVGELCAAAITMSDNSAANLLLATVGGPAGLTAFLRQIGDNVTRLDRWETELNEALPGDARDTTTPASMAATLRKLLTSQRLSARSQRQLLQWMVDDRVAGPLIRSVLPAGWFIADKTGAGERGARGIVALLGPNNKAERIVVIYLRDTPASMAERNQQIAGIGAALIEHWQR

[6] = Compound aggregation by dynamic light scattering; format: physicochemical; settings: DYNAPRO, Fig S2
[7] = biological target: T3, full length sGC (Bos taurus, UniProt P16068+P19687); assay: Size exclusion chromatography for sGC aggregation; settings: 200μM compound, data not shown
T3 sequence (P19687 1-691): T1 sequence (P19687 1-691)
T3 sequence (P16068 1-619): T1 sequence (P16068 1-619)

SMILES: Nc1nc(=O)[nH]nc1Nc1ccc(O)cc1 [Compound 1]
- inhibition of NO stimulated sGC activity, initial screen ([1]; 1nM sGC, 25μM GTP, 100μM SNAP, 10μM inhibitor): substantial inhibition
- α-value (mixed inhibition model) ([1]; global fit of steady state inhibition data, 100μM SNAP): 3.6
- inhibition mechanism ([1]; judged from α-value of mixed model fit): mostly non-competitive
- inhibition of BAY 58-2667 activated sGC [2]: 96%
- inhibition of BAY 41-2272 stimulated sGC [3]: inhibited
- inhibition of the purified catalytic domain (in words) [4]: did not observe significant inhibition
- inhibition of SHV-1 β-lactamase [5]: did not inhibit
- aggregate formation (dynamic light scattering) [6]: do not form detectably large aggregates
- sGC aggregation caused by compound (size exclusion chromatography) [7]: did not cause sGC aggregation
